Screens (PubChem BioAssay)
The list is not random: actives were taken first. Their share in the collection is about 2.6%.
MC4R barr agon: MC4R agonists recruiting beta-arrestin, primary screen, cell-based, luminescence, agonist arm of biased-ligand search. 360,000 compounds, 0.98% hits. Melanocortin receptor 4 (Homo sapiens), P32245. AID 540308, 2011. activation, % at 8.9 µM. U2OS MC4R beta-arrestin complementation; percent of melanotan II response, DMSO zero;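 active means activation above a per-plate cutoff, the mean activation of sample wells on that plate plus 3 SD, cut at about 8% in these data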
Target sequence (P32245 whole entry, looked up): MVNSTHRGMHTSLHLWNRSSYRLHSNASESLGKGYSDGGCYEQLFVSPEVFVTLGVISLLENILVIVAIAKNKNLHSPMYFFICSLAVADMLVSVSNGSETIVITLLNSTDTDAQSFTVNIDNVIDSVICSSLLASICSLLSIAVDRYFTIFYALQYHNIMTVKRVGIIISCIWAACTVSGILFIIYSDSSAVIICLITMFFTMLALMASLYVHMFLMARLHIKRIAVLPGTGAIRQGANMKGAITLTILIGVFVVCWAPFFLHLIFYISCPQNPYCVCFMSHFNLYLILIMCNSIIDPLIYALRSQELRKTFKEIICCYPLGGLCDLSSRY
T cell HTS: modulators of CD8 T cell-vesicle binding, primary screen, mouse 2C CD8+ T cells, flow cytometry; response (vesicle binding), % at 7 µM; 330,000 compounds, 0.068% hits; 2C CD8+ T cell-vesicle binding; stronger effect = lower value;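 active means response, share of CD8 T cells binding vesicles, and their 90th percentile fluorescence all below set limits, cut at about 80% in these data, passing the limit was not always enough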;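 further: values below 100% mean blocked vesicle binding to the CD8+ T cells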
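Also added: QL9-peptide-loaded Drosophila micro-vesicles bearing Ld, ICAM-1 and B7-1; Test system: purified 2C TCR transgenic mouse naive CD8+ T cells; Measured by: cytometric PE anti-B7-1 and Alexa647 anti-CD8 signals after 1% paraformaldehyde fixation; Timing: binding step 1.5 h, 37 °C, antibody labelling 20 min, ice.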
EP2 modulator: EP2 receptor modulators, cAMP readout, primary screen, cell-based, HTRF cAMP, PGE2 stimulation | EP2-expressing cells, cAMP HTRF FRET, PGE2 co-stimulation | 260,000 compounds, 0.83% hits | induction, % at 25 µM | AID 940, 2007 | Prostaglandin E2 receptor EP2 subtype (Homo sapiens), P43116;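 active means compounds whose cAMP rise, as percent of the full-agonist control response, exceeds 60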;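 further: rat C6 glioma line stably carrying human EP2 under a CMV promoter; the protocol text gives 20 µM as final concentration; 100% = response of wells given 1 µM PGE2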
MC4R antag cAMP: MC4R antagonists of cAMP signaling, primary screen, cell-based, TR-FRET, antagonist arm of biased-ligand search; MC4R-expressing cells, MTII-stimulated cAMP, LANCE TR-FRET; Melanocortin receptor 4 (Homo sapiens), P32245; AID 540295, 2011; inhibition, % at 6.5 µM; 360,000 compounds, 0.48% hits;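 active means inhibition above its plate's cutoff, the mean of tested wells on that plate plus 3 SD, cut at about 29% in these data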;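 further: 0% = Melanotan II alone and 100% = Melanotan II plus saturating MCL0020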
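material = U2OS cells stably expressing human melanocortin 4 receptor (MC4R) | also added = Melanotan II challenge | dosing = single nominal compound dose of 6.5 µM | detection = TR-FRET with Eu-cAMP and labeled anti-cAMP, 671 nm | replication = singlicate | timing = compound 30 min, challenge 1 h, detection 1 h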
EP2 antag: human EP2 receptor antagonists, primary screen, TR-FRET cAMP, C6 glioma cells | Prostaglandin E2 receptor EP2 subtype (Homo sapiens), P43116 | C6 glioma cells expressing human EP2; cells stimulated with saturating PGE2 | inhibition, % at 25 µM | 260,000 compounds, 0.52% hits | AID 1422, 2008;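 active means percent inhibition above 40 after rounding to a whole number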;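 further: rat C6 glioma host cells with rolipram phosphodiesterase inhibitor present; the protocol text gives 20 µM as final concentration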
Granule exo inh: LAMP-1 surface exposure blockers, TALL-104 cells – cell-based, flow cytometry, MLPCN library, primary screen; inhibition, % at 10 µM; 360,000 compounds, 0.66% hits; TALL-104 LAMP-1 surface exposure; cells stimulated with thapsigargin and PMA;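 active means inhibition above about 55%, limit read from the data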
* marks the source's active call; other numbers are inactive results.

For O=C(c1cccc(Cl)c1)c1nn(-c2ccccc2)c(=O)cc1C(F)(F)F the results were MC4R barr agon 8.5*, T cell HTS 96, EP2 modulator 33, MC4R antag cAMP -5, EP2 antag 16 and Granule exo inh -4.
For Cc1cc(C)nc(NS(=O)(=O)c2ccc(NC(=S)NC(=O)/C=C/c3cccs3)cc2)n1 the results were EP2 modulator -117 and EP2 antag 63*.
Screening COC(CNC(=O)C1CCN(C(=O)c2cc3oc(C)cc3n2Cc2c(F)cccc2Cl)CC1)OC returned MC4R barr agon 0, T cell HTS 165, EP2 modulator 24, MC4R antag cAMP 6, EP2 antag 4 and Granule exo inh -8.
For CCCCC[C@H](O)/C=C/[C@@H]1[C@@H](C/C=C\CCCC(=O)O)[C@@H](O)C[C@H]1O the results were MC4R barr agon -1, T cell HTS 114, EP2 modulator 102*, MC4R antag cAMP -5, EP2 antag 10 and Granule exo inh 4.
Screening Cc1ccc(S(=O)(=O)N(C)C)cc1N returned MC4R barr agon 0, T cell HTS 176, EP2 modulator 10, MC4R antag cAMP 3, EP2 antag 12 and Granule exo inh 2.
`CC1CCCCN1CCNC(=O)C1CCN(S(=O)(=O)N2CCCCC2)CC1` (configuration not stated) gave MC4R barr agon -1, T cell HTS 51, EP2 modulator 17, MC4R antag cAMP 10, EP2 antag 120* and Granule exo inh -6.
For COc1ccc(S(=O)(=O)N2CCCC(C(=O)N3CCN(C)CC3)C2)cc1Cl (configuration not stated) the results were MC4R barr agon -1, T cell HTS 0, MC4R antag cAMP -3 and Granule exo inh -2.
`CCn1c(O)c(C=Nc2ccccc2)oc1=S` gave MC4R barr agon -2, T cell HTS 455, EP2 modulator 6, MC4R antag cAMP 7, EP2 antag 17 and Granule exo inh 0.
`CC[C@H](C)[C@@H]1NC(=O)c2cc([N+](=O)[O-])cc(I)c2NCC[C@@H](C(N)=O)NC(=O)[C@H](CCCN=C(N)N)NC1=O` gave T cell HTS 472, EP2 modulator 32 and EP2 antag 6.
CCOc1ccc(NCc2cc3c(C(C)(C)C)nn(-c4ccccc4)c3[nH]c2=O)cc1 was read as MC4R barr agon 11*, T cell HTS 481, EP2 modulator -9, MC4R antag cAMP 15, EP2 antag 8 and Granule exo inh 15.
For O=c1c2c(-c3cccs3)csc2ncn1-n1cccc1 the results were MC4R barr agon -2, T cell HTS 496, EP2 modulator -23, MC4R antag cAMP 5, EP2 antag 8 and Granule exo inh -3.
Cc1csc(NC(=O)c2sc3nc(-c4cccs4)ccc3c2N)n1 was read as T cell HTS 380, EP2 modulator -48 and EP2 antag 64*.
Screening CCN(CC)C(=O)CSc1n[nH]c(=S)n1N returned MC4R barr agon -2, T cell HTS 179, EP2 modulator -2, MC4R antag cAMP -6, EP2 antag 7 and Granule exo inh 1.
Screening COc1ccc(CCC(C)NCCc2ccc(Cl)cc2Cl)cc1 (configuration not stated) returned MC4R barr agon 9.2*, T cell HTS 326, MC4R antag cAMP -4 and Granule exo inh 48.
Screening O=[N+]([O-])c1cc(C(F)(F)F)ccc1Sc1ccccn1 returned MC4R barr agon 8.6*, T cell HTS 256, EP2 modulator 3, MC4R antag cAMP -5, EP2 antag 8 and Granule exo inh -2.
For CC(C)C[C@@H](CN1CCCC1CN1C(=S)NC[C@@H]1Cc1ccc(O)cc1)N1C[C@H](Cc2ccc(O)cc2)N(CC2CCCCC2)C1=S (some centres not stated) the results were MC4R barr agon -4, MC4R antag cAMP 11 and Granule exo inh 57*.
For O=C(Cc1c(F)cccc1Cl)N/N=C/c1cccnc1 the results were MC4R barr agon -1, T cell HTS 336, MC4R antag cAMP -1 and Granule exo inh -8.
c1ccc(CNc2nc(NCc3ccccc3)c3ccccc3n2)cc1 was read as MC4R barr agon 8.6*, T cell HTS 225, EP2 modulator -54, MC4R antag cAMP 4, EP2 antag 95* and Granule exo inh 61*.
`Cn1c(=O)c2[nH]c([C@@H]3CC(=O)C[C@H](c4nc5c([nH]4)c(=O)n(C)c(=O)n5C)N3)nc2n(C)c1=O` gave EP2 modulator 18 and EP2 antag 46*.
For c1ccc(-c2cnc(-c3ccc(-c4ncc(-c5ccccc5)o4)cc3)o2)cc1 the results were EP2 modulator 12 and EP2 antag 45*.
For COc1ccc(C(=O)NC(=S)Nc2ccc(S(=O)(=O)Nc3nccs3)cc2)cc1OC the results were EP2 modulator -138 and EP2 antag 43*.
Cc1ccc(N(Cc2ccccc2)C(=O)CN2C(=O)NC3(CCCC3)C2=O)cc1 was read as MC4R barr agon -3, T cell HTS 110, MC4R antag cAMP 4 and Granule exo inh 1.
For COc1cc(/C=C2/C(=N)N3C=CSC3=NC2=O)ccc1OCCOc1ccc(NC(C)=O)cc1 the results were MC4R barr agon 1, T cell HTS 231, EP2 modulator -31, MC4R antag cAMP 7, EP2 antag 3 and Granule exo inh -14.
COc1ccccc1N(CC(=O)NC(C)(C)C)C(=O)c1ccc(Cl)nc1 was read as MC4R barr agon 0, T cell HTS 588, EP2 modulator -10, MC4R antag cAMP 5, EP2 antag 7 and Granule exo inh -2.
C#CCN(C[C@@H]1[C@@H](OC(=O)NC2CCCC2)[C@@H](OC(=O)NC2CCCC2)CN(C(=O)OC(C)C)N1C(=O)OC(C)C)S(=O)(=O)c1ccc(C)cc1 was read as MC4R barr agon 1, MC4R antag cAMP 12 and Granule exo inh -4.
`Cc1ccc(C(=O)CN2/C(=C(\O)c3ccccc3)C(=O)c3ccccc3S2(=O)=O)c(C)c1` gave MC4R barr agon 12*, T cell HTS 513, EP2 modulator -4, MC4R antag cAMP -3, EP2 antag 5 and Granule exo inh -1.
CC1(C)N=C(N)N=C(N)N1c1cccc(OCc2cccc([N+](=O)[O-])c2)c1 was read as EP2 modulator 10 and EP2 antag 47*.
CCOC(=O)c1cnc2c(C#N)c(C)nn2c1-c1ccccc1 was read as MC4R barr agon -1, T cell HTS 580, EP2 modulator -40, MC4R antag cAMP 5, EP2 antag 13 and Granule exo inh -4.
